The results in this text go back to ChEMBL document CHEMBL1140739, “Modulation of cellular apoptosis with apoptotic protease-activating factor 1 (Apaf-1) inhibitors” (2008).

Assay [1] deals with SAOS-2. The experiment in a line: Inhibition of apoptosome activity in human Saos2 cells assessed as inhibition of caspase 3 at 5 uM after 24 hrs by fluorimetric DEVDase assay. Type of assay: functional. The conditions noted are these: SAOS-2, 24 h. A digest of the protocol: (§1)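 Apoptosis was induced with doxorubicin in PBS (HeLa 2 µg/mL, 3 × 10⁵ cells/plate; U-2 OS 2.5 µg/mL, 3.5 × 10⁵ cells/plate) or with doxycycline 2 µg/mL (Saos-2, tet-ON Bax, 2 × 10⁵ cells/plate). Compound was added 30 min later at 5 µM, and cells were harvested at 24, 48 or 72 h. Lysis was by PIPES/KCl/EDTA/MgCl₂/DTT buffer with three freeze-thaw cycles. Protein was equalized by BCA, then 20 µM Ac-DEVD-afc was added in PBS with 10% glycerol, 0.1 mM EDTA and 2 mM DTT. Fluorescence was read at 37 °C (ex 400, em 508 nm) as ΔFU/min; mean ± SE, n > 3.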

Assay [2] concerns SAOS-2. As to the kind of experiment: Antiapoptotic activity against human Saos2 cells assessed as cell recovery at 5 uM after 24 hrs by flow cytometry. It is filed as functional.
Assay [3] has as its system U-937. The experiment in a line: Cytotoxicity against human U937 cells after 24 hrs by MTT assay. Type of assay: functional, cell-based. A digest of the protocol:
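U937 cells in RPMI 1640 with 10% FCS and 2 mM L-glutamine were seeded at 2.5 × 10³ or 4 × 10³ cells/well and settled for 24 h. Filter-sterilized compounds were added at final 1, 5 and 10 µM (polymer conjugate at 20, 50 and 100 µM drug equivalent) for 19 h. MTT was then added for a further 5 h, giving 24 h total exposure. Formazan was dissolved in DMSO and read at 570 nm; mean ± SE, n > 3.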
On the technique in general: Tetrazolium dyes change colour on reduction, which living cells bring about.

The test system of assay [4] is A549. As to the kind of experiment: Antiapoptotic activity against human A549 cells assessed as inhibition of doxorubicin-induced cell death after 24 hrs by flow cytometry. Type of assay: functional, cell-based. Background: In flow cytometry, cells or beads pass a laser one at a time.
Assay [5] relates to U-937. As to the kind of experiment: Antiapoptotic activity against human U937 cells assessed as inhibition of doxorubicin-induced cell death after 24 hrs by flow cytometry. Type of assay: functional, cell-based.
Assay [6] relates to HeLa. As to the kind of experiment: Inhibition of apoptosome activity in human HeLa cells assessed as inhibition of caspase 3 at 5 uM after 48 hrs by fluorimetric DEVDase assay. Type of assay: functional. The method, boiled down: as §1
The subject of assay [7] is U2OS. As to the kind of experiment: Antiapoptotic activity against human U2OS cells assessed as inhibition of doxorubicin-induced cell death by flow cytometry. Type of assay: functional, cell-based.
Assay [8] deals with U2OS. As to the kind of experiment: Antiapoptotic activity against human U2OS cells assessed as inhibition of doxorubicin-induced cell death after 24 hrs by flow cytometry. Type of assay: functional, cell-based.
Assay [9] relates to SAOS-2. The experiment in a line: Antiapoptotic activity against human Saos2 cells assessed as inhibition of doxycyclin-induced cell death after 24 hrs by flow cytometry. It is filed as functional, cell-based.
For assay [10], the system named is SAOS-2. The experiment in a line: Inhibition of apoptosome activity in human Saos2 cells assessed as inhibition of caspase 3 after 24 hrs by fluorimetric DEVDase assay. It is filed as functional, cell-based.
Assay [11] deals with SAOS-2. The experiment in a line: Antiapoptotic activity against human Saos2 cells assessed as inhibition of doxycyclin-induced cell death at 1 uM by flow cytometry. It is filed as functional.
Assay [12] deals with HeLa. As to the kind of experiment: Antiapoptotic activity against human HeLa cells assessed as inhibition of doxorubicin-induced cell death after 24 hrs by flow cytometry. Type of assay: functional, cell-based.
Assay [13] concerns U2OS. The experiment in a line: Inhibition of apoptosome activity in human U2OS cells assessed as inhibition of caspase 3 at 5 uM after 48 hrs by fluorimetric DEVDase assay. Type of assay: functional. The method, boiled down:
as §1

Activity calls are given as the source filed them. The calls are words filed in the database; no cut-off is given here. Starred links: 1 amine or outer side, 2 acyl side, 3 side chain; linkers in the order of their positions; H or OH if unused. Non-standard residues stand in square brackets, D forms with d. Residues, ends and D or L forms follow the SMILES beside them. N(2,4-Cl2-phenethyl)Gly = O=C(O)CNCCc1ccc(Cl)cc1Cl; X1 = O=C(CN(CCC(c1ccccc1)c1ccccc1)[*:1])[*:2]

As to `NC(=O)CN(CCc1ccc(F)cc1)C(=O)C1CC(=O)N(CCc2ccc(Cl)cc2Cl)CC(=O)N1CCC(c1ccccc1)c1ccccc1` (stereo unspecified), the inhibition at 5 µM in assay [1] was 34%. The Activity in [2] amounted to 57%.
As for `COc1ccccc1CCN(CC(N)=O)C(=O)C1CC(=O)N(CCc2ccc(Cl)cc2Cl)CC(=O)N1CCC(c1ccccc1)c1ccccc1` (stereo unspecified), the inhibition at 5 µM in [1] was 1%. Also, the Activity in assay [2] was found to be 41%.
On to `CC(=O)NCCN(CC(N)=O)C(=O)C1CC(=O)N(CCc2ccc(Cl)cc2Cl)CC(=O)N1CCC(c1ccccc1)c1ccccc1` (stereo unspecified), for which, in [1], the inhibition at 5 µM is 21%. Besides, the Activity in assay [2] turned out to be 12%.
With `CC[C@H](C)[C@H](NC(=O)[C@H](CCCCN)NC(=O)[C@@H](NC(=O)[C@H](CCC(N)=O)NC(=O)[C@@H](N)CCCNC(=N)N)[C@@H](C)CC)C(=O)N[C@@H](Cc1c[nH]c2ccccc12)C(=O)N[C@@H](Cc1ccccc1)C(=O)N[C@@H](CCC(N)=O)C(=O)N[C@@H](CC(N)=O)C(=O)N[C@@H](CCCNC(=N)N)C(=O)N[C@@H](CCCNC(=N)N)C(=O)N[C@@H](CCSC)C(=O)N[C@@H](CCCCN)C(=O)N[C@@H](Cc1c[nH]c2ccccc12)C(=O)N[C@@H](CCCCN)C(=O)N[C@@H](CCCCN)C(=O)NCC(=O)NCC(=O)N(CCc1ccc(Cl)cc1Cl)CC(=O)N(CCC(c1ccccc1)c1ccccc1)CC(=O)N(CCc1ccc(Cl)cc1Cl)CC(N)=O`, the Activity result in [3] is “Toxic”.
On to `NC(=O)CN(C(=O)C1CC(=O)N(CCc2ccc(Cl)cc2Cl)CC(=O)N1CCC(c1ccccc1)c1ccccc1)C1CC1` (stereo unspecified), for which the inhibition at 5 µM in [1] was 16%. Also, in assay [2], the Activity worked out at 10%.
For `NC(=O)CN(CCc1ccccc1F)C(=O)C1CC(=O)N(CCc2ccc(Cl)cc2Cl)CC(=O)N1CCC(c1ccccc1)c1ccccc1` (stereo unspecified), in that order: 51% and 16%.
In the case of `NC(=O)CN(CCc1ccc(Cl)cc1Cl)C(=O)C1CC(=O)N(CCc2ccc(Cl)cc2Cl)CC(=O)N1CCC(c1ccccc1)c1ccccc1` (stereo unspecified), the result in [4], in assay [5], in assay [7], in assay [8], in assay [9] and in [10] was Active. Besides, in assay [12], the result was Active. The inhibition at 5 µM in assay [1] is 53%; in assay [6], 60%; in assay [13] it was 50%. The Activity result in assay [3] was “Not toxic”; in assay [2], 50%. Moreover, in assay [11], the inhibition at 1 µM was determined as 60%.
`CC(C)C[C@H](NC(=O)[C@H](C)NC(=O)[C@H](CCCCN)NC(=O)[C@@H](NC(=O)[C@@H](N)CS)[C@@H](C)O)C(=O)NCC(=O)N[C@@H](CS)C(=O)NCC(=O)NCC(=O)N[C@@H](Cc1ccc(O)cc1)C(=O)NCC(=O)N[C@@H](CCCNC(=N)N)C(=O)N[C@@H](CCCCN)C(=O)N[C@@H](CCCCN)C(=O)N[C@@H](CCCNC(=N)N)C(=O)N[C@@H](CCCNC(=N)N)C(=O)N[C@@H](CCC(N)=O)C(=O)N[C@@H](CCCNC(=N)N)C(=O)N[C@@H](CCCNC(=N)N)C(=O)N[C@@H](CCCNC(=N)N)C(=O)N(CCc1ccc(Cl)cc1Cl)CC(=O)N(CCC(c1ccccc1)c1ccccc1)CC(=O)N(CCc1ccc(Cl)cc1Cl)CC(N)=O` (H-CTKALGCGGYGRKKRRQRRR[N(2,4-Cl2-phenethyl)Gly][X1][N(2,4-Cl2-phenethyl)Gly]-NH2): the Activity entry in assay [3] is “Toxic”. Further, in assay [7], the outcome was inactive.
Turning to `CCCCN(CC(N)=O)C(=O)C1CC(=O)N(CCc2ccc(Cl)cc2Cl)CC(=O)N1CCC(c1ccccc1)c1ccccc1` (stereo unspecified), the inhibition at 5 µM in assay [1] was determined as 45%. For the same compound, the Activity in assay [2] is on record as 2%.
For `NC(=O)CN(CCc1ccc(Cl)cc1)C(=O)C1CC(=O)N(CCc2ccc(Cl)cc2Cl)CC(=O)N1CCC(c1ccccc1)c1ccccc1` (stereo unspecified), in that order: 2% and 23%.
As for `NC(=O)CN(CC1CCCO1)C(=O)C1CC(=O)N(CCc2ccc(Cl)cc2Cl)CC(=O)N1CCC(c1ccccc1)c1ccccc1` (stereo unspecified), the Activity in [2] came to 9%.

As a reminder, the inhibition is the share of the control response that was lost under treatment.
